Compound activity (PubChem BioAssay)
MrgX1 ag: activates human MrgX1 receptor signaling; Q96LB2; MrgX1-HEK293 cells, Fluo-4 calcium fluorescence, agonist mode; hits give high values; B-score at 10 µM; 0.44% of 310,000 active; AID 588627;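 active means calcium response B-score plate-corrected fluorescence ratio at least 3 library SD, with starting fluorescence B-score inside 5 SD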
Target sequence (Q96LB2 whole entry, looked up): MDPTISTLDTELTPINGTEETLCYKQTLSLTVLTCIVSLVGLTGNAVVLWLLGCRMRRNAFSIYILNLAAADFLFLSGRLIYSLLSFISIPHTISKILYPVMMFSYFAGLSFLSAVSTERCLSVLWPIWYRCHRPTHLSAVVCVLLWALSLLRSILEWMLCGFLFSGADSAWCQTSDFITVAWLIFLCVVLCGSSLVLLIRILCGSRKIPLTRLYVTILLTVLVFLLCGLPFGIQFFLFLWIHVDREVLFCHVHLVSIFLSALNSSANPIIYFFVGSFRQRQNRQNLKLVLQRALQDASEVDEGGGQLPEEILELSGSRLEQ
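System – MrgX1-expressing HEK293 cells · Incubation – cells plated overnight, dye loaded 0.5 h 37 °C, 0.5 h room temperature · Technique – kinetic Fluo-4 NW fluorescence of intracellular calcium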
MrgX1 antagonist: human MrgX1 receptor antagonism, primary screen. Q96LB2. MRGX1-HEK293 calcium flux, Fluo-4, BAM8-22 antagonism; hits give low values. B-score at 10 µM. 1.3% of 310,000 active. AID 588676;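 active means calcium-response B-score plate-corrected more than 3 library SD below zero, starting fluorescence within 5 deviations, no agonist response on first addition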;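 further: peak minus trough fluorescence over baseline after final BAM8-22 challenge near maximal dose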
MrgX1 allo act: human MrgX1 positive allosteric modulation, primary screen; Q96LB2; MrgX1-HEK293, Fluo-4 calcium flux, FDSS; hits give high values; B-score at 10 µM; 0.63% of 310,000 active; AID 588675;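 active means plate-corrected calcium response at least 3 library SD above typical, normal starting fluorescence, not activating the receptor alone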;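 further: compound read alongside a low EC10 to EC30 dose of BAM8-22 agonist; peak minus trough fluorescence over baseline measured at the second addition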
Cl transport mod: modulators of human KCC2 chloride dependent transport; Q9H2X9; KCC2 cells, thallium flux FluoZin-2 fluorescence; B-score of Tl+ flux slope (higher = more flux/activation; lower = inhibition) at 10 µM; 2.2% of 190,000 active; AID 1456;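 active means thallium flux slope and its plate-corrected score both differing from the plate sample mean at a set confidence after two filtering rounds, in either direction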;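 further: slope of fluorescence scaled to starting intensity during 10 to 20 s after thallium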
RGS4 inh: inhibitors of human RGS4; 0.45% of 310,000 active; AID 463165; B-score at 10 µM; HEK293 M3R/RGS4 inducible, Fluo-4 calcium flux; hits give high values; triggered by carbachol at its EC20;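 active means B-score, a plate-corrected calcium signal, over three deviations above library mean, with baseline fluorescence within five deviations of library mean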;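 further: RGS4 expression induced by doxycycline in cells with stable M3 receptor; B-score is computed from the integrated fluorescence ratio over baseline after carbachol; higher B-score means a larger calcium signal and so more RGS4 inhibition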
Target sequence (P49798 whole entry, looked up): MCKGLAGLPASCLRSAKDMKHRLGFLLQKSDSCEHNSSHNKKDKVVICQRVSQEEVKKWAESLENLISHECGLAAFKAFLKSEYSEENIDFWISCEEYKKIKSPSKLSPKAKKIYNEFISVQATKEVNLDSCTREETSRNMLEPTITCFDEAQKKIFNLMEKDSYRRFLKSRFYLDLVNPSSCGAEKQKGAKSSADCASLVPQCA
RGS4 pot: RGS4 potentiation or activation; 0.92% of 310,000 active; B-score at 10 µM; HEK293 M3R/inducible RGS4, carbachol calcium flux Fluo4; hits give low values;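 active means B-score of the integrated calcium signal more than 4 SD below the library mean, with starting fluorescence not abnormally high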;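 further: negative B-score means reduced calcium response which marks RGS4 activation or potentiation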
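test system = HEK293 cells with stable M3R and inducible RGS4 | schedule = recording 10 s baseline at 1 Hz, 100 s post-agonist | technique = Fluo4-AM (2 µM) calcium-flux fluorescence, kinetic read | measure = Agonist-evoked peak-minus-minimum fluorescence over baseline, integrated ratio, B score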
KCC2 secondary: KCC2 (human) modulation, secondary assay. 15% of 3,700 active. normalised thallium flux (F/F0 slope) at 10 µM. shares compounds with Cl transport mod. HEK293-KCC2, thallium flux, FluoZin2 fluorescence; hits give high values;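 active means thallium flux slope above the same plate's solvent-only control mean plus 3 SD; inconclusive means the two replicate wells disagree; inactive means no significant difference from solvent-only control wells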
KCC2 bumet counter: thallium flux despite bumetanide block in KCC2 cells, secondary assay 3; shares compounds with Cl transport mod; HEK293-KCC2 + bumetanide/ouabain, thallium flux FluoZin2; hits give high values; normalized thallium flux at 10 µM; 49% of 3,700 active; AID 1714;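 active means thallium entry rate above the same plate's blocked-transporter control wells by more than 3 SD; inconclusive means the two repeat wells disagree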;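 further: raw slope of fluorescence over initial fluorescence between 10 and 20 s after thallium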
KCC2 sec2: KCC2 (human) modulation, second secondary assay | shares compounds with Cl transport mod | HEK293-KCC2, thallium flux FluoZin2 fluorescence; actives lie on both sides; F/F0 rise rate, 10–20 s post-thallium | AID 1715 | normalized thallium flux at 10 µM | 23% of 3,700 active;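 active means thallium flux slope more than 3 SD above or below the plate's solvent-only control mean, mostly below; inconclusive means the two repeat wells disagreed; inactive means no significant shift from solvent-only controls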;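 further: raw slope with 0.1% DMSO as baseline and bumetanide as block control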
HEK293 Tl flux: counter-screen for KCC2 modulators: effect in parental HEK293 cells; shares compounds with Cl transport mod; thallium flux FluoZin2, ouabain; baseline-ratio fluorescence slope, 10–20 s after thallium; thallium flux rate (normalised fluorescence) at 10 µM; 46% of 3,700 active;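 active means thallium flux rate significantly above the same plate's solvent-only control wells, beyond their mean plus 3 SD; inconclusive means the two replicate wells gave conflicting results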
KCC2 retest ouab: confirmation of human KCC2 modulators with ouabain | shares compounds with Cl transport mod | HEK293-KCC2, thallium flux FluoZin2 fluorescence; bidirectional: low = inhibitor, high = activator | raw Tl+ flux slope (below DMSO = inhibition, above = activation) at 10 µM | 48% of 3,700 active | AID 1717;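 active means thallium flux slope beyond 3 SD from same-plate DMSO control mean in most replicates, usually higher, sometimes lower; inconclusive means repeat tests gave conflicting results; inactive means no significant difference from controls in most replicates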;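 further: slope of initial-normalized fluorescence between seconds 10 and 20 after thallium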
HEK293 Tl flux2: acts in parental HEK cells, second KCC2 counter-screen | shares compounds with Cl transport mod | HEK293 parental, thallium flux FluoZin-2 fluorescence slope | thallium flux slope at 10 µM | 33% of 3,700 active;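 active means thallium flux slope above the same plate's solvent-control mean plus 3 SD in both duplicate wells; inconclusive means duplicate wells that disagreed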;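 further: run without ouabain in cells lacking the KCC2 cotransporter; slope of fluorescence scaled to its starting value between 10 and 20 s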
An asterisk follows results filed as active; i = inactive; ? = inconclusive; nt = not tested or not shown. In the library only some 4.7% were active in any assay of this set; here they are far more common.

SMILES | MrgX1 ag | MrgX1 antagonist | MrgX1 allo act | Cl transport mod | RGS4 inh | RGS4 pot | KCC2 secondary | KCC2 bumet counter | KCC2 sec2 | HEK293 Tl flux | KCC2 retest ouab | HEK293 Tl flux2
CCOC(=O)COc1cc(-n2c(=S)[nH]c3ccccc3c2=O)c(Cl)cc1Cl | i | i | i | 4.3* | i | i | 0.0078 | 0.022* | 0.033 | 0.013* | ? | 0.016*
O=C(CSc1nc(-c2ccc(F)cc2)nc2c1Cc1ccccc1O2)Nc1ccc(C(=O)O)cc1 | nt | nt | nt | 3.3* | nt | nt | 0.0075 | 0.0074* | 0.036 | 0.013* | 0.024* | 0.012*
Cc1onc(-c2ccccc2)c1C(=O)NC(=S)NNC(=O)c1ccco1 | 60* | i | i | 6.6* | i | i | 0.018 | 0.014* | 0.03 | 0.014* | 0.021 | 0.015*
CC(C)c1ccc(/C=C2\CC/C(=C\C=N\N(C)C)C2=O)cc1 | i | i | i | 0.18 | i | i | nt | nt | nt | nt | nt | nt
CCNC(=S)N/N=C/c1ccco1 | i | i | i | 0.12 | i | i | nt | nt | nt | nt | nt | nt
C#CCOCCOCCOCCNc1nc(N2CCN(C(=O)Cn3cc(CCCCN)nn3)CC2)nc(N2CCN(C(=O)Cn3cc(CC(C)O)nn3)CC2)n1 (configuration not stated) | i | i | i | -0.25 | i | i | nt | nt | nt | nt | nt | nt
O=C(COC(=O)c1cccc(-n2cnnn2)c1)c1ccc(Br)cc1 | i | i | i | nt | i | i | nt | nt | nt | nt | nt | nt
Cc1ccc(-c2c(C(=O)N/N=C/c3ccsc3)nnn2-c2nonc2N)cc1 | i | i | i | nt | i | i | nt | nt | nt | nt | nt | nt
COc1ccc(Cc2noc(CN3CCN(C4CCc5ccccc5C4)CC3)n2)cc1OC (configuration not stated) | i | i | i | -1.2 | i | i | nt | nt | nt | nt | nt | nt
COc1ccccc1CCC(=O)Nc1ncc(C)s1 | i | i | i | nt | i | i | nt | nt | nt | nt | nt | nt
CCOc1ccccc1O[C@H](c1ccccc1)[C@H]1CNCCO1 | i | i | i | nt | i | i | nt | nt | nt | nt | nt | nt
Cc1cccc(C)c1Nc1nnc(SCC(=O)Nc2ncc(C(F)(F)F)cc2Cl)s1 | i | i | i | -6.5* | i | i | 0.0057* | 0.0069 | 0.025* | ? | 0.014* | 0.0093
CC12COC3(C(=O)Nc4ccccc4F)CC1CCC32C (configuration not stated) | i | i | i | -0.35 | i | i | nt | nt | nt | nt | nt | nt
CC(C)C(OC(=O)CN1C(=O)c2ccccc2C1=O)C(=O)NC1CCCC1 (configuration not stated) | i | i | i | nt | i | i | nt | nt | nt | nt | nt | nt
CCOc1ccc(C(CC(=O)O)NC(=O)C(Sc2ccccc2)c2ccccc2)cc1 (configuration not stated) | i | i | i | -4* | i | i | 0.0068 | ? | 0.023* | 0.0084 | ? | 0.012
CSCC(=O)N1CCCC(CNC(=O)c2ccc(-c3ccccc3)cc2)C1 (configuration not stated) | i | i | i | -6.3* | i | i | 0.0084 | 0.0061 | 0.03* | 0.0039 | 0.015* | 0.011
CCOC(=O)N1CCN(C(=O)/C=C/c2c(C)nn(-c3ccc(F)cc3)c2Cl)CC1 | nt | nt | nt | -2.7 | i | i | nt | nt | nt | nt | nt | nt
CCOC(=O)N1CCN(C(=O)c2ccccc2Oc2ccccc2)CC1 | i | i | i | 0.42 | i | i | nt | nt | nt | nt | nt | nt
c1ccc(Cn2cc(CN3CCCO3)c(-c3ccc4c(c3)OCO4)n2)cc1 | i | i | i | 0.23 | i | i | nt | nt | nt | nt | nt | nt
O=C(O)c1ccccc1NS(=O)(=O)c1cccc(C(F)(F)F)c1 | i | i | i | -0.095 | i | i | nt | nt | nt | nt | nt | nt
CC1=CC(C)(C)n2c(O)c(N=NC(N)=S)c3c(C)ccc1c32 | i | i | i | 3.8* | i | i | 0.011 | 0.012* | 0.035 | 0.016* | 0.023 | ?
CCn1c(N2CCC(Cc3ccccc3)CC2)nc2c1c(=O)[nH]c(=O)n2C | i | i | i | -3.1* | i | i | 0.0078 | 0.0046 | 0.032 | 0.0061* | 0.016* | 0.011
CC1CCN(C(=O)C2CCN(S(=O)(=O)c3ccc(-n4cnnn4)cc3)CC2)CC1 | i | i | i | nt | i | i | nt | nt | nt | nt | nt | nt
Cc1ccc2c(c1)C1CN(C)CCC1N2C(=S)NC(=O)c1ccc(Cl)cc1Cl (configuration not stated) | i | i | i | 61* | i | i | 0.023* | 0.11* | 0.03 | 0.032* | 0.061* | 0.013*
CC1=CC2=NC(=O)/C(=C/c3coc4ccc(Cl)cc4c3=O)C(=N)N2O1 | i | i | i | -9.5* | i | -7.1* | 0.004* | -0.0043* | 0.015* | 0.00044* | 0.0026* | 0.0026*
SMILES | MrgX1 ag | MrgX1 antagonist | MrgX1 allo act | Cl transport mod | RGS4 inh | RGS4 pot | KCC2 secondary | KCC2 bumet counter | KCC2 sec2 | HEK293 Tl flux | KCC2 retest ouab | HEK293 Tl flux2
CCOc1cccc(C(=O)NC(=S)Nc2cccnc2)c1 | i | i | i | 1.1 | i | i | nt | nt | nt | nt | nt | nt
CC(=O)Cn1ncc(N(C)Cc2ccccc2)c(Cl)c1=O | i | i | i | nt | i | i | nt | nt | nt | nt | nt | nt
Cc1c(C(=O)N2CCCCC2)c(S(=O)(=O)N2CCC(C)CC2)c(C)n1C | i | i | i | nt | i | i | nt | nt | nt | nt | nt | nt
CCCOc1ccc(-c2c(=O)n(O)c3ccccc3[n+]2[O-])cc1 | i | i | i | nt | i | i | nt | nt | nt | nt | nt | nt
O=C(/C=C/c1c(F)cccc1Cl)NCCCN1CCOCC1 | i | i | i | nt | i | i | nt | nt | nt | nt | nt | nt
CCOc1ccccc1N1C(=O)c2ccc(C(=O)Nc3cccnc3)cc2C1=O | i | i | i | -4.6* | i | i | 0.009 | 0.0069 | 0.032 | 0.0076 | 0.023 | 0.011
Fc1cccc(F)c1/C=N/NC(=S)Nc1cccnc1 | i | i | i | 5.2* | i | i | 0.0063 | 0.012* | 0.028 | 0.012* | ? | 0.011
